Published values gathered from unrelated publications.
Lines come from different studies, so protocols differ.
Target: Serine/threonine-protein kinase 4 (STK4, Homo sapiens, UniProt Q13043)
One construct used (Q13043 1-487): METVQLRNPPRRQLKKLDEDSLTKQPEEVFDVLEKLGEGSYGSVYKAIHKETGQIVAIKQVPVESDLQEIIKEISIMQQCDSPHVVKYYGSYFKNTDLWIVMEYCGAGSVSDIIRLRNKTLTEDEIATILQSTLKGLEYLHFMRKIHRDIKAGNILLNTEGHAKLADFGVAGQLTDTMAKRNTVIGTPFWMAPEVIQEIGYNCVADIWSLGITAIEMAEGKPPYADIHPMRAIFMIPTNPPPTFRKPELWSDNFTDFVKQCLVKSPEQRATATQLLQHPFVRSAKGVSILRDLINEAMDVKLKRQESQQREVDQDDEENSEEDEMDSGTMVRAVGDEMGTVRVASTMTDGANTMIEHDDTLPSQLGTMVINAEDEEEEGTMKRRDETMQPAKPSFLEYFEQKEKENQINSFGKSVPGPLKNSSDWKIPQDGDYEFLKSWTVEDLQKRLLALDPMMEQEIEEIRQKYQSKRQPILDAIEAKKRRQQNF

`CS(=O)(=O)c1cc(C2(NC(=O)c3cncc4c3cnn4-c3ccc(F)cc3)CC2)ccn1` gave a remaining binding of 77% (cell-free assay; competition with immobilised ligand; 1 µM).
The remaining binding of `O=C(c1ccc(Nc2nccc(-c3cc4ccccc4s3)n2)cc1)N1CCC(N2CCCC2)CC1` is reported as 100% (binding; competition with immobilised ligand; 1 µM).
For `FC(F)(F)Oc1cccc(-c2cnc3ccc(-c4ccncc4)nn23)c1`, the remaining binding was 100% (cell-free assay; competition with immobilised ligand; 5 µM).
`CC1CCCN1c1nccc(-c2cnn3ncccc23)n1` (centres unmarked) gave a remaining binding of 98% (binding; 1 µM).
For `O=C(c1ccc(Nc2ncc(Cl)c(-c3cc4ccccc4s3)n2)cc1)N1CCC(N2CCCC2)CC1`, the remaining binding was 100% (binding; competition with immobilised ligand; 1 µM).
`N[C@H]1CCN(c2nccc(-c3cnn4ncccc34)n2)C1` has a remaining binding of 100% (binding; 1 µM).
For `COc1cnc(Nc2cccc(S(N)(=O)=O)c2)nc1N1CCN(c2ccccc2)C(=O)C1`, the remaining binding was 98% (binding; competition with immobilised ligand; 1 µM).
`CN(C)c1nccc(-c2cnn3ncccc23)n1` gave a remaining binding of 100% (binding; 1 µM).
`O=C(NCC1CCOCC1)c1n[nH]cc1NC(=O)c1c(F)cccc1F` has a remaining binding of 100% (binding; competition with immobilised ligand; 1 µM).
The remaining binding of `CN(CCCC(F)(F)F)c1nccc(-c2cnn3ncccc23)n1` is reported as 89% (binding; 1 µM).
For `CNC(=O)c1ccc(Nc2ncc(C(F)(F)F)c(NCc3nccnc3N(C)S(C)(=O)=O)n2)cc1`, the remaining binding was 97% (cell-free assay; competition with immobilised ligand; 0.1 µM).
The remaining binding of `CN(C)c1nccc(-c2cnc3ncccn23)n1` is reported as 88% (binding; 1 µM).
With `O=C1CCc2cc(Nc3cc(OC4CCOCC4)c([N+](=O)[O-])cc3Cl)ccc2N1` the remaining binding was 100% (cell-free assay; competition with immobilised ligand; 1 µM).
For `CCN1CCN(Cc2ccc(C(=O)Nc3ccc(C)c(Oc4ccc5c(c4)CC(=O)N5)c3)cc2C(F)(F)F)CC1`, the remaining binding was 100% (binding; competition with immobilised ligand; 1 µM).
`CCCOc1ccc([C@@H]2[C@@H](C(=O)O)[C@H](c3ccc4c(c3)OCO4)CN2CC(=O)Nc2c(CC)cccc2CC)cc1` has a remaining binding of 95% (cell-free assay; competition with immobilised ligand; 1 µM).
`C[C@@H]1CCN(c2nccc(-c3cnn4ncccc34)n2)C1` has a remaining binding of 85% (binding; 1 µM).
The remaining binding of `Cc1c[nH]c2nccc(Oc3c(F)cc(Nc4cc(Cl)nc(N)n4)cc3F)c12` is reported as 100% (cell-free assay; competition with immobilised ligand; 0.1 µM).
For `COc1ncc2cc3ccccc3nc2c1C#N`, the remaining binding was 96% (cell-free assay; competition with immobilised ligand; 5 µM).
`CSc1cccnc1N1CCN(Cc2nc3ccccc3[nH]2)CC1` gave a remaining binding of 85% (cell-free assay; competition with immobilised ligand; 1 µM).
The remaining binding of `O=C(NCCCN1CCOCC1)c1ccc(Nc2nccc(-c3cc4ccccc4s3)n2)cc1` is reported as 100% (binding; competition with immobilised ligand; 1 µM).
